# Test results reported in ChEMBL document CHEMBL4017491, “Phthalazino[1,2-b]quinazolinones as p53 Activators: Cell Cycle Arrest, Apoptotic Response and Bak-Bcl-xl Complex Reorganization in Bladder Cancer Cells” (J Med Chem, 2017).
# Activity calls are given as the source filed them. The rule behind the calls is not given here.
# How the values were obtained:
# [1] = tested on: T-24; experiment: Cell cycle arrest in human T24 cells assessed as accumulation at sub-G1 phase at 1 to 10 uM after 48 hrs by propidium iodide staining based FACS analysis; assay type: functional
# Summary of the method: (§1)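 Cells treated with 1−10 μM for 48 h, trypsinized, and fixed in 70% ethanol. Stained with 50 μg/mL propidium iodide and phase distribution analyzed by flow cytometry. Mean ± SD from three independent measurements.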
# [2] = tested on: J82; experiment: Cell cycle arrest in human J82 cells assessed as accumulation at G1 phase at 5 uM after 48 hrs by propidium iodide staining based FACS analysis (reference value: 42.29 %); assay type: functional; summary of the method: as §1
# [3] = tested on: J82; experiment: Cell cycle arrest in human J82 cells assessed as accumulation at G2 phase at 5 uM after 48 hrs by propidium iodide staining based FACS analysis (reference value: 10.92 %); assay type: functional; summary of the method: as §1
# [4] = tested on: J82; experiment: Cell cycle arrest in human J82 cells assessed as accumulation at G1 phase at 10 uM after 48 hrs by propidium iodide staining based FACS analysis (reference value: 42.29 %); assay type: functional; summary of the method: as §1
# [5] = tested on: J82; experiment: Cell cycle arrest in human J82 cells assessed as accumulation at G2 phase at 10 uM after 48 hrs by propidium iodide staining based FACS analysis (reference value: 10.92 %); assay type: functional; summary of the method: as §1
# [6] = tested on: T-24; experiment: Effect on p53 expression in human T24 cells up to 10 uM after 24 hrs by Western blot analysis; assay type: functional, cell-based
# Summary of the method: (§2)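 T24 cells (3 × 10^5 per well) grown to 85–95% confluence, then exposed 24 h to 0–10 μM. Whole-cell extracts run on SDS-PAGE and blotted to nitrocellulose. Probed with the indicated antibodies and AP-linked anti-rabbit IgG, with ECL detection. Blots stripped and reprobed for β-actin as loading control.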
# [7] = tested on: DU-145; experiment: Antiproliferative activity against human DU145 cells harboring p53 mutant by MTT assay; assay type: functional, cell-based
# Summary of the method: (§3)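 Cell lines cultured in RPMI 1640 with 10% FBS. Viability read by MTT (5 mg/mL, 4 h at 37 °C), with formazan dissolved in DMSO and absorbance taken at 490 nm. Viability (%) = A490 treated / A490 control × 100. IC50 taken from dose-response curves, from three independent experiments each run in triplicate.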
# [8] = tested on: LNCaP; experiment: Antiproliferative activity against human LNCAP cells harboring wild type p53 by MTT assay; assay type: functional, cell-based; summary of the method: as §3
# [9] = biological target: Cellular tumor antigen p53 (Homo sapiens) (UniProt P04637); experiment: Activation of p53 in human T24 cells assessed as increase in cyclinE-CDK2 complex formation up to 10 uM after 24 hrs by Western blot analysis; assay type: cell-based
# Chain of Cellular tumor antigen p53 (Homo sapiens) (P04637 whole entry, looked up): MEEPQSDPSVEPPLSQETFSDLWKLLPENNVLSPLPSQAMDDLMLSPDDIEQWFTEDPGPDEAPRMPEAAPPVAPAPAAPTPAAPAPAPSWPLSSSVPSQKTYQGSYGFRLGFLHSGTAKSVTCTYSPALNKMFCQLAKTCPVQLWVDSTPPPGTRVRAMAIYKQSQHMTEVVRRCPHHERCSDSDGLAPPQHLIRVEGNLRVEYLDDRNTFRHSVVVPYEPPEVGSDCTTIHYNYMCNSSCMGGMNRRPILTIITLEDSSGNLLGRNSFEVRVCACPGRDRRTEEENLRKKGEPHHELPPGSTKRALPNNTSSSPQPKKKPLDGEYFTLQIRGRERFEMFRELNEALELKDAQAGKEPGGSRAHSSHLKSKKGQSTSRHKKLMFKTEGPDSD
# Summary of the method: (§4)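 T24 cells, 3 × 10^5 per well, grown to 85−95% confluence, then exposed to 0−10 μM for 24 h. Whole-cell extracts in sample buffer run on SDS-polyacrylamide gels and transferred to nitrocellulose. Blots probed with primary antibodies and AP-linked anti-rabbit IgG, detected by ECL. Blots stripped and reprobed for β-actin as loading control.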
# [10] = tested on: T-24; experiment: Induction of apoptosis in human T24 cells assessed as early apoptotic cells at 1 uM by Annexin V-FITC/propidium iodide based flow cytometric analysis (reference value: 1.79%); assay type: functional
# [11] = tested on: T-24; experiment: Induction of apoptosis in human T24 cells assessed as apoptotic inducing factor translocation from mitochondria to nucleus at 1 to 10 uM after 48 hrs by Hoechst 33258 staining based fluorescence confocal microscopic analysis; assay type: functional, cell-based
# Summary of the method: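 T24 cells on glass slides, treated for 48 h. Fixed in 4% paraformaldehyde, permeabilised with 1% Triton X-100, nuclei stained with Hoechst 33258 (final 0.5 μg/mL). Imaged by confocal fluorescence microscopy.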
# [12] = biological target: Cellular tumor antigen p53 (Homo sapiens) (UniProt P04637); experiment: Induction of phospho-p53 accumulation in human T24 cells assessed as activation of bak at 1 to 10 uM after 48 hrs by Hoechst 33258 staining based fluorescence confocal microscopic analysis; assay type: cell-based
# Summary of the method: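 T24 cells treated for 48 h, fixed in 4% paraformaldehyde. Immunostained with antibody to active (N-terminal) Bak and a Cy3-conjugated secondary antibody. Imaged by confocal microscopy at 400×.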
# [13] = biological target: Cellular tumor antigen p53 (Homo sapiens) (UniProt P04637); experiment: Induction of phospho-p53 accumulation in human T24 cells assessed as disruption of Bak-Bcl-xl interaction up to 10 uM by coimmunoprecipitation assay; assay type: cell-based
# [14] = tested on: MGC-803; experiment: Antiproliferative activity against human MGC803 cells by MTT assay; assay type: functional, cell-based; summary of the method: as §3
# [15] = tested on: HepG2; experiment: Antitumor activity against human HepG2 cells xenografted in BALB/C nude mouse assessed as tumor growth inhibition at 6 mg/kg, ip administered every 2 days for 16 days relative to control; assay type: functional; conditions: read-out: TGI
# Summary of the method: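 Male BALB/C nude mice, 6 weeks old, given subcutaneous flank injection of 5 × 10^6 HepG2 cells; tumors of 80−200 mm3 randomized, n = 6/group. Dosing ip every other day, vehicle 5% DMSO in saline (v/v). Tumor length and width measured three times a week, volume V = lw2/2; growth inhibition expressed versus vehicle group. Body weight also recorded.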
# [16] = tested on: Mus musculus; experiment: Toxicity in BALB/C nude mouse xenografted with human HepG2 cells at 6 to 12 mg/kg, ip administered every 2 days for 16 days; assay type: organism-based; conditions: in vivo
# Summary of the method: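 Male BALB/C nude mice with HepG2 flank xenografts, n = 6/group. Given ip 6 or 12 mg/kg every 2 days in 5% DMSO/saline; vehicle and HCPT 6 mg/kg as controls. Clinical signs, food intake and body weight monitored; tumour size and weight measured three times weekly.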
# [17] = tested on: T-24; experiment: Downregulation of Bak protein expression in human T24 cells at 10 uM after 24 hrs by Western blot method; assay type: functional, cell-based; summary of the method: as §4
# [18] = tested on: T-24; experiment: Induction of DNA damage in human T24 cells assessed as gammaH2AX level up to 10 uM by immunoblot analysis; assay type: functional, cell-based
# [19] = tested on: T-24; experiment: Induction of membrane disruption in human T24 cells at 1 to 10 uM after 1 hr by propidium iodide staining based FACS analysis; assay type: functional, cell-based
# Summary of the method: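 T24 cells exposed 1 h to 1–10 μM, then trypsinised and washed in PBS. Resuspended in 50 μg/mL propidium iodide in PBS and analysed immediately by flow cytometry with a 488 nm argon laser.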
# [20] = tested on: T-24; experiment: Effect on cell cycle distribution in human T24 cells assessed as early apoptotic cells at 1 uM after 1 hr by Annexin V-FITC/propidium iodide staining based FACS analysis relative to control; assay type: functional
# [21] = tested on: T-24; experiment: Effect on cell cycle distribution in human T24 cells assessed as early apoptotic cells at 5 uM after 1 hr by Annexin V-FITC/propidium iodide staining based FACS analysis relative to control; assay type: functional
# [22] = tested on: T-24; experiment: Effect on cell cycle distribution in human T24 cells assessed as late apoptotic cells at 5 uM after 1 hr by Annexin V-FITC/propidium iodide staining based FACS analysis relative to control; assay type: functional
# [23] = tested on: T-24; experiment: Effect on cell cycle distribution in human T24 cells assessed as late apoptotic cells at 10 uM after 1 hr by Annexin V-FITC/propidium iodide staining based FACS analysis relative to control; assay type: functional
# [24] = tested on: T-24; experiment: Effect on p53 protein expression in human T24 cells up to 10 uM after 24 hrs by Western blot analysis; assay type: functional, cell-based; summary of the method: as §2
# [25] = tested on: T-24; experiment: Induction of apoptosis in human T24 cells assessed as early apoptotic cells at 5 uM by Annexin V-FITC/propidium iodide based flow cytometric analysis (reference value: 1.79%); assay type: functional
# [26] = tested on: Mus musculus; experiment: Down regulation of Bak expression in BALB/C nude mouse xenografted with human T24 cells at 6 to 12 mg/kg, ip administered every 2 days for 16 days by immunoblot analysis
smiles,measurement,setting,value
CN(C)CCNc1nn2c(=O)c3cc(Br)ccc3nc2c2ccccc12,Activity,[1],Active
same,Activity,[2],17.78%
same,Activity,[3],38.21%
same,Activity,[4],12.13%
same,Activity,[5],23.67%
same,Activity,[6],inactive
same,Activity,[7],inactive
same,Activity,[8],Active
same,Activity,[9],Active
same,Activity,[10],4.22%
same,Activity,[11],Active
same,Activity,[12],Active
same,Activity,[13],Active
same,IC50,[14],4.29 µM
same,inhibition in vivo at 6 mg/kg,[15],43.6%
same,Activity,[16],Non-Toxic
same,Activity,[17],Active
same,Activity,[18],inactive
same,Activity,[19],inactive
same,Activity,[20],0%
same,Activity,[21],0%
same,Activity,[22],0%
same,Activity,[23],0%
same,Activity,[24],inactive
same,Activity,[25],26.4%
same,Activity,[26],Active
